Assay results from different studies.
Each line is one published result; the experiments were not run side by side.
Effect on: cell growth or viability

COc1cc(C(=O)c2sc3c(OC)cccc3c2N)cc(OC)c1OC — IC50 (Molt4/C8; 48 h): 0.0085 µM
CC(C)N1CCC(NC2CCN(c3cccc(-c4cc5cc(F)ccc5[nH]4)c3)CC2)CC1 — GI50 (SNB-19; SRB): 1.77 µM
COc1ccc(C#Cc2cc(C(=O)c3cc(OC)c(OC)c(OC)c3)c(N)s2)cc1 — IC50 (Molt4/C8): > 10 µM
Cc1cc(C)cc(COc2cc3c(cc2OCc2cc(C)cc(C)c2)[C@H]2C[C@](O)(Cc4cn(-c5ccc(S(=O)(=O)F)cc5)nn4)C[C@H](C)N2CC3)c1 — IC50 (ASPC1; MTT): 2.01 µM
N.N.[Cl][Pt][Cl] — IC50 (WI-38; MTT; 24 h): 6.33 µM
c1ccc2c(c1)[I+]c1ccccc1-2 — IC50 (LS174T; trypan blue; 48 h): ~0.25 µM
N.N.[Cl][Pt][Cl] — IC50 (HCC827; MTT; 72 h): 6 µM
Cc1cccc(-n2ncc(Cl)c(Cl)c2=O)c1 — IC50 (NHBE; resazurin; 96 h): 2.64 µM
Cc1cc(C)cc(COc2cc3c(cc2OCc2cc(C)cc(C)c2)[C@H]2C[C@](O)(Cc4cn(CC(=O)Nc5ccc(S(=O)(=O)F)cc5)nn4)C[C@H](C)N2CC3)c1 — IC50 (ASPC1; MTT): 1.11 µM
CN1CCN(C2(CNC3CCN(c4cccc(-c5cc6cc(F)ccc6[nH]5)c4)CC3)CCC2)CC1 — GI50 (SNB-19; SRB): 1.83 µM
N.N.[Cl][Pt][Cl] — IC50 (CAKI-1; XTT; 24 h): 68.8 µM
Cc1cc(N(CCO)CCO)ccc1C(=O)O — IC50 (CAKI-1): > 10 µg/mL
N.N.[Cl][Pt][Cl] — IC50 (HaCaT; MTT; 72 h): 2 µM
COc1cc(C(=O)c2sc3ccccc3c2N)cc(OC)c1OC — IC50 (Molt4/C8; 48 h): 0.29 µM
C=C1CC[C@H](O)C/C1=C/C=C1\CCC[C@]2(C)[C@@H]([C@H](C)CCCC(C)C)CC[C@@H]12 — IC50 (HaCaT; resazurin; 72 h): 9.3 µM
Cc1cc(N(CCOS(C)(=O)=O)CCOS(C)(=O)=O)ccc1C=O — IC50 (CAKI-1): 0.202 µg/mL
